In the library only some 2.5% were active in any assay of this set; here they are far more common.
SIAE inh: human SIAE inhibitors, primary screen, biochemical, fluorescence polarization, FP-Rh probe, 1536-well HTS; SIAE FP-Rh probe binding; inhibition, % at 9.66 µM; hit rate 0.69% among 370,000; AID 1053197, 2014;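 active = inhibition above a cutoff: mean of compounds within the control limits plus 3 SD of those, cut at about 17% in these data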
TCR-CD3 inh: inhibitors of human TCR-CD3 interaction, primary screen, biochemical, fluorescence, TAMRA-labeled TCR probe | T-cell receptor (TCR) | AID 651800, 2012 | inhibition, % at 9.4 µM | hit rate 0.37% among 360,000; in the data active = inhibition above about 19%;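 also: recombinant mutant TCR 2C K166C tagged with TAMRA read by polarization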
rCAG RNA binder: binders of r(CAG) RNA repeats, primary screen, biochemical, fluorescence; hit rate 1.3% among 370,000; inhibition, % at 3 µM; r(CAG) RNA repeat, TO-PRO-1 dye displacement fluorescence;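 active = inhibition above the plate cutoff, the mean of all test compounds on that plate plus 3 SD, cut at about 35% in these data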;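 also: higher means more dye released from RNA so lower well fluorescence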
ABHD4 inh: ABHD4 inhibitors, primary screen, biochemical, fluorescence polarization, mouse; (Lyso)-N-acylphosphatidylethanolamine lipase (Mus musculus), Q8VD66; purified mABHD4, FP-Rh probe fluorescence polarization; inhibition, % at 8.92 µM; hit rate 0.54% among 370,000; AID 720543, 2013;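 active = inhibition exceeding the mean over every tested compound plus 3 SD, cut at about 30% in these data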
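Material: mouse ABHD4 enzyme, wild type; Benchmarks: S159A mutant high control, sample median low control; Buffer or medium: HEPES pH 7.0, NaCl, Pluronic buffer; Signal: fluorescence polarization; Read-out: percent inhibition of probe binding, normalized to plate controls; Timing: pre-incubation 45 min, probe exposure 60 min, at 25 °C; Dosing: 8.92 µM, single dose.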
HTRA1 inhibitor: HTRA1 serine protease inhibitors, primary screen, biochemical, fluorescence polarization, HTS; hit rate 0.5% among 340,000; recombinant HTRA1, FP-rhodamine activity-based probe; inhibition, % at 5.96 µM; AID 504803, 2011; in the data active = inhibition above about 36%
Target sequence (Q92743 whole entry, looked up): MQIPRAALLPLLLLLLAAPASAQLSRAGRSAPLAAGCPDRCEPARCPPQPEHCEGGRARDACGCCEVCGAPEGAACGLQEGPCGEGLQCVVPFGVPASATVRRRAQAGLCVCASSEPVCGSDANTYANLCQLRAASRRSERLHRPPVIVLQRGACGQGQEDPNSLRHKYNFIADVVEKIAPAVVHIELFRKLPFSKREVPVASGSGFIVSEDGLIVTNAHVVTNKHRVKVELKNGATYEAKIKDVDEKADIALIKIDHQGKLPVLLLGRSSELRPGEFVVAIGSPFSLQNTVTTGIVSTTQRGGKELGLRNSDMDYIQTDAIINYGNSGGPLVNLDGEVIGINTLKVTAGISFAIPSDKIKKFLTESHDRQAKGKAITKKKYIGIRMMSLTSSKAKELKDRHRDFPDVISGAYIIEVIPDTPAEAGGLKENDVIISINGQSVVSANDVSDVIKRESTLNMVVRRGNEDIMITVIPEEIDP
rCAG binder conf: small molecules binding CAG repeat RNA – biochemical, fluorescence, confirmation. shares compounds with rCAG RNA binder. r(CAG) RNA repeat, TO-PRO-1 dye displacement fluorescence. inhibition, % at 3 µM. hit rate 70% among 4,300. AID 652065, 2013;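 active = inhibition above a per-plate cutoff, the mean inhibition of sample wells plus 3 SD, cut at about 35% in these data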;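 also: loss of TO-PRO-1 fluorescence as compound displaces dye from 1x1 AA loop RNA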
dCAG dye counter: displacement of TO-PRO-1 from CAG DNA duplex, counter-screen for rCAG RNA repeat binder project, biochemical, fluorescence, TO-PRO-1 dye, d(CAG) DNA oligo. hit rate 94% among 4,300. shares compounds with rCAG RNA binder. AID 652068, 2013. d(CAG) DNA oligo TO-PRO-1 dye displacement. inhibition, % at 3 µM;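 active = inhibition above its plate's cutoff, the mean test-well inhibition plus 3 SD, cut at about 4.8% in these data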;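 also: hits displace the dye from DNA and so lower well fluorescence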
dCAG dye DR: inhibitors of DNA CAG/GTC TO-PRO-1 complex, dose response, counter-screen for rCAG RNA repeat binder project, biochemical, fluorescence, TO-PRO-1 dye; shares compounds with rCAG RNA binder; DNA CAG/GTC duplex TO-PRO-1 dye displacement fluorescence; IC50, µM; hit rate 20% among 250; AID 686960, 2013; in the data active = IC50 below about 10 µM
Hits are given with their value; – = inactive; · = not tested or not shown.

SMILES	SIAE inh	TCR-CD3 inh	rCAG RNA binder	ABHD4 inh	HTRA1 inhibitor	rCAG binder conf	dCAG dye counter	others
Cc1ccccc1N=C1SCCN1C(=O)CN1C(=O)NC2(CCCC2)C1=O	–	–	–	–	–	·	·
COc1ccc(S(=O)(=O)Nc2c(C(=O)O)[nH]c3ccc(OC)cc23)cc1	–	–	–	–	–	·	·
Cc1ccc(-c2cc(-c3ccccc3)c3c(N)c(S(C)(=O)=O)sc3n2)cc1	–	–	–	–	–	·	·
O=C(O)c1cccc2c(-c3ccccc3)c(-c3ccccc3)[nH]c12	–	–	77.4	–	–	66.1	22.9
Cc1cc(C)cc(NC(=S)N(Cc2ccc(Cl)cc2)Cc2ccc(C(=O)O)cc2)c1	–	–	49	–	–	65	29
O=C(NNC(=O)C1CC1)c1cc(Br)c(Br)s1	–	–	36	–	–	37	13
COc1cc(Cl)cc(/C=N\NC(=O)c2ccc3c(c2)OCO3)c1O	–	–	–	–	–	·	·
CC(=O)Nc1ccc(S(=O)(=O)Nc2nc3ccc(C)cc3s2)cc1	–	–	–	–	–	·	·
O=c1ccc(-c2ccc(S(=O)(=O)N3CCCCC3)o2)n[nH]1	–	–	–	–	–	·	·
COc1ccc(CCNS(=O)(=O)c2cc(/C=C/C(=O)O)ccc2C)cc1OC	–	–	–	–	–	·	·
COc1ccc(CN(Cc2ccc(C(=O)O)cc2)C(=S)Nc2ccccc2C)cc1OC	–	–	–	–	–	·	·
CCOC(=O)c1ccc(NC(=S)NNC(=O)c2cc(-c3cccnc3)nc3ccccc23)cc1	–	–	78.3	–	–	79.7	36.9
COc1cc(C(c2c(C(=O)O)[nH]c3ccccc23)c2c(C(=O)O)[nH]c3ccccc23)ccc1OCc1ccccc1	–	–	94.1	50.2	–	89.8	67.7
CCOc1ccc(-n2c(SCC(=O)Nc3ccc(S(=O)(=O)Nc4cc(C)nc(C)n4)cc3)nnc2-c2ccc(C)cc2)cc1	–	·	52.2	–	·	58.3	18.1
COCCCNc1oc(-c2ccccc2Cl)nc1C#N	–	–	–	–	–	·	·
CCNC(=S)NNC(=O)c1cc(-c2cccc(OCC)c2)nc2ccccc12	–	–	–	–	–	·	·
O=C(Nc1ccc(F)cc1)Nc1nnc(Cc2ccccc2F)s1	–	–	45	–	–	–	16
Cc1cc(C)c(S(=O)(=O)Nc2nnc(C)s2)c(C)c1	–	–	–	–	–	·	·
O=C(O)CSc1nc(SCc2ccccc2Cl)nc2c1CCCC2	–	–	41.5	–	–	35.7	11.2	dCAG dye DR=–
CCN(CC)S(=O)(=O)c1cc(C(=O)Nc2ccccc2C(=O)O)ccc1OC	–	–	37.3	–	–	–	6.6
O=C(O)/C(=C\c1ccc(Cl)c([N+](=O)[O-])c1)c1ccc(S(=O)(=O)N2CCCC2)s1	–	–	71.0	–	–	46.9	14.8
COc1ccc(C2c3[nH]c4ccccc4c3C[C@H]3C(=O)N(c4ccccc4C(=O)N4CCC[C@@H]4C(=O)O)C(=O)N23)cc1 (stereo partly specified)	–	–	–	–	–	·	·
C=C(C)C(=O)Nc1ccc(OC(F)(F)C(F)F)c(NC(=O)C(=C)C)c1	–	–	44	–	–	–	–
Cc1ccc(-n2c(C)cc(C(=O)NS(=O)(=O)c3ccc(C)cc3)c2C)cc1	–	–	40	–	–	–	9.7
CCCOc1ccc(C2C(C(=O)c3cc4ccccc4o3)=C(O)C(=O)N2c2cc(C)on2)cc1OC (stereo unspecified)	–	–	40.2	–	–	76.3	42.4
SMILES	SIAE inh	TCR-CD3 inh	rCAG RNA binder	ABHD4 inh	HTRA1 inhibitor	rCAG binder conf	dCAG dye counter	others
Cc1ccc(C(=O)N2CCN(C)CC2)cc1S(=O)(=O)N1CCOCC1	–	–	–	–	–	·	·
CCOC(=O)C1CCN(c2nc(C)cc(C)c2C#N)CC1	–	–	–	–	–	·	·
N#C/C(C(=O)Nc1ccc(Cl)cc1)=C(/S)Nc1ccccc1	–	–	56	–	–	71	24	dCAG dye DR=–
O=C1N=c2ccccc2=C1c1sc(Nc2ccc(O)cc2)nc1O	–	–	40.8	–	–	–	17.8
O=C(Nc1ccc(S(=O)(=O)Nc2nccs2)cc1)c1cc(-c2ccccc2)nc2ccccc12	–	–	74	–	–	76	38
CC(C)NC(=O)N(C)C[C@@H]1Oc2cc(C#Cc3ccccn3)ccc2S(=O)(=O)N([C@@H](C)CO)C[C@H]1C	–	–	–	–	–	·	·
CCCOc1ccc(C(=O)N2CCCC2C(=O)O)cc1 (stereo unspecified)	–	–	–	–	–	·	·
CC(C)C(OC(=O)C1=Cc2ccccc2OC1)C(=O)NCC1CCCO1 (stereo unspecified)	–	–	35.4	–	–	48.2	16.5
O=C(COc1ccccc1F)Nc1cc(S(=O)(=O)Nc2cccc(Cl)c2)ccc1O	–	–	63.8	–	–	55.6	21.8
COc1ccc(/C=C(/C#N)C(=O)Nc2ccccc2C)cc1C(=O)O	–	–	–	–	–	·	·
CCN(CC)c1ccc(C=Nn2c(-c3ccc(F)cc3)n[nH]c2=S)c(O)c1	–	·	64.3	–	·	52.0	15.7
Cc1ccc(NC(=O)c2ccc(OCC3CCCO3)cc2)c(C)c1 (stereo unspecified)	–	–	–	–	–	·	·
CN(C)S(=O)(=O)c1cccc(-c2csc(N/N=C/c3ccco3)n2)c1	–	–	–	–	–	·	·
CC(C)(C)CC(=O)NCCCN1CCOCC1	–	–	–	–	–	·	·
CC(C)c1nnc(NC(=O)CCC(=O)N2CCN(Cc3ccc(F)cc3)CC2)s1	–	–	–	–	–	·	·
Cc1cc(C)nc(NS(=O)(=O)c2ccc(NC(=O)CN3C(=O)C4CC=CCC4C3=O)cc2)n1 (stereo unspecified)	–	–	–	–	–	·	·
CCOC(=O)C1CCCN(c2nc3ccccc3nc2NS(=O)(=O)c2ccc(C)cc2)C1 (stereo unspecified)	–	–	62	–	–	58	15
O=C(O)C(Oc1ccc2c(-c3ccccc3)cc(=O)oc2c1)c1ccccc1 (stereo unspecified)	–	–	–	–	–	·	·
CCCN(C(=O)CCc1cn(CCC)c2ccccc12)c1ccc(N(C)c2ccccn2)cc1	–	–	–	–	·	·	·
N#C/C(=C\c1ccccc1)C(=O)NNS(=O)(=O)c1cccc([N+](=O)[O-])c1	–	–	36.5	–	–	–	–

Source: PubChem (The Scripps Research Institute Molecular Screening Center)
